Compound activity from PubChem.
CRFR2-BP ag: agonists of CRF-BP/CRF-R2 complex, primary screen, cell-based, HEK293, calcium dye fluorescence, uHTS | 350,000 tested, 0.46% active | AID 588473, 2011 | calcium dye fluorescence (FLIPR); percent of saturating CRF peptide response | activation, % at 13.2 µM | CRF-binding protein / CRF receptor 2 complex (human);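 active means activation of at least 50%, plus an integration ratio under a set limit after plate pattern correction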;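 further: plate controls were neutral control wells without compound for no effect and CRF at EC100 for full effect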
DDE Tn6 FP inh: inhibitors of Tn6 peptide binding to fibrin DD(E), primary screen, biochemical, fluorescence polarization, human fibrin, Tn6 probe; AID 720509, 2013; inhibition, % at 8.3 µM; 370,000 tested, 0.21% active; Fibrinogen beta chain (Homo sapiens), P02675; Fibrin DD(E) TRITC-Tn6 fluorescence polarization displacement;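 active means inhibition above a per-campaign cutoff: mean of compounds within control limits plus 3 SD, cut at about 15% in these data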;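 further: 0% = median of all compound wells on the plate and 100% = blocking peptide control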
Target sequence (P02675 whole entry, looked up): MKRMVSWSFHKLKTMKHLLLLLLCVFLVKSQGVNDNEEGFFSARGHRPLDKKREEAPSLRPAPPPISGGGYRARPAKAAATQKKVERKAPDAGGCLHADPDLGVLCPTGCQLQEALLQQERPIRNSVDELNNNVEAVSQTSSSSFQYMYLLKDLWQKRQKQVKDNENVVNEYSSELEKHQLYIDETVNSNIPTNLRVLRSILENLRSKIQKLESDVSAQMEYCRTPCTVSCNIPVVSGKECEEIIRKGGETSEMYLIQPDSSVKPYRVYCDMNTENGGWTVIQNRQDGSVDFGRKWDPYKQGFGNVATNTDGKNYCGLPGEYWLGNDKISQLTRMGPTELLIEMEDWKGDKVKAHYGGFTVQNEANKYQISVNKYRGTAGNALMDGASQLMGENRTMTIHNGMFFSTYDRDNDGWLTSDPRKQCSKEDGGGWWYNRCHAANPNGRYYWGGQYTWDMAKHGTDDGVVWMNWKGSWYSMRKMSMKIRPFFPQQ
CRFR2-BP antag: antagonists of CRF-BP/CRF-R2 complex, primary screen, cell-based, HEK293, calcium dye fluorescence, uHTS | CRF-induced calcium fluorescence | inhibition, % at 11.8 µM | 350,000 tested, 0.59% active | AID 588475, 2011;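 active means inhibition of the ligand-induced calcium signal above about 50% at the single tested concentration, limit read from the data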
RTF Ca sens inh: cardiac RTF calcium sensitivity inhibitors, primary screen, biochemical, IANBD-TnC fluorescence, EC70 calcium; 340,000 tested, 0.12% active; IANBD-labeled cardiac RTF, Ca2+ fluorescence; AID 493244, 2011; inhibition, % at 7.15 µM; Troponin I, cardiac muscle (Homo sapiens) + Troponin T, cardiac muscle (Homo sapiens) + …;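 active means inhibition above the mean inhibition of all tested compounds plus 3 SD, cut at about 17% in these data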;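 further: assay run at fixed EC70 calcium of 1.6 mM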
Tn7 DDE FP: inhibitors of Tn7 peptide binding to fibrin DD(E), primary screen, biochemical, fluorescence polarization, human fibrin, Tn7 probe | Fibrinogen beta chain (Homo sapiens), P02675 | FP displacement of FITC-Tn7 peptide from fibrin DD(E); 0% = median of compound wells per plate | inhibition, % at 8.3 µM | 370,000 tested, 0.13% active;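 active means inhibition above the mean of compounds falling within the control limits plus 3 SD of them, cut at about 14% in these data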;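 further: 0% = plate median of compound wells and 100% = 10 µM Aha-Tn7 peptide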
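Test system: human clot-derived fibrin DD(E) complex / Quantity: 2 µM final DD(E) protein / Incubation: 10 min plus 3 h, room temperature / Measured by: fluorescence polarization / Benchmarks: high control of 10 µM Aha-Tn7 peptide / Replicates: singlicate testing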
RTF Ca sens act: cardiac RTF calcium sensitivity activators, primary screen, biochemical, IANBD-TnC fluorescence, EC20 calcium; Troponin I, cardiac muscle (Homo sapiens) + Troponin T, cardiac muscle (Homo sapiens) + …; activation, % at 7.2 µM; 340,000 tested, 0.24% active; IANBD-labeled TnC RTF fluorescence at EC20 calcium; 0% EC20 calcium, 100% full calcium; AID 493008, 2010;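 active means activation above the mean over all tested compounds plus 3 SD, cut at about 30% in these data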;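 further: rise in fluorescence read as greater calcium sensitivity of cardiac thin filaments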
Tn6 DDE ctr: counter-screen for inhibitors of Tn6 peptide binding to fibrin DD(E) | inhibition, % at 8.3 µM | TRITC-Tn6 fluorescence polarization displacement; 0% = median of compound wells, not DMSO | shares compounds with DDE Tn6 FP inh | 680 tested, 2% active;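 active means inhibition above the mean of test compounds lying between the control limits plus 3 SD of those, cut at about 14% in these data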;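 further: 0% = median of compound wells and 100% = wells with Aha-Tn7 blocking peptide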
Tn6 DDE conf: inhibitors of Tn6 peptide binding to fibrin DD(E), confirmation, biochemical, fluorescence polarization, human fibrin, Tn6 probe; 680 tested, 10% active; FP displacement of TRITC-Tn6 peptide from DD(E); 0% = per-plate median of test wells; shares compounds with DDE Tn6 FP inh; inhibition, % at 8.3 µM;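 active means inhibition above the mean of compounds lying within the control limits plus 3 SD, cut at about 16% in these data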;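 further: 100% = high control wells holding a competing inhibitor peptide at 10 µM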
Active calls of the source: *; i = inactive; · = not tested or not shown. Sampled rows, rich in hits. Any-hit rate of the full collection: about 1.4%.

SMILES	CRFR2-BP ag	DDE Tn6 FP inh	CRFR2-BP antag	RTF Ca sens inh	Tn7 DDE FP	RTF Ca sens act	Tn6 DDE ctr	Tn6 DDE conf
CC(=O)Nc1sc2c(c1-c1nc3ccccc3s1)CCOC2	·	15.7*	·	·	-1.2	·	11.3	7.1
O=C(NCc1cccnc1)O[C@H]1CC[C@@]23CCCN2C(=O)CCC[C@H]3C1	·	-6.3	·	·	0.8	·	·	·
Cc1cc(C(=O)O[C@@H]2CCC[C@]3(C(=O)N(Cc4ccccc4)c4ccccc43)[C@H]2NC(=O)CCc2ccccc2)no1	·	-5.7	·	·	0.5	·	·	·
CC1=CC2(C(Cc3ccccc3)N(CC3CC3)C(=NC(=O)c3ccccc3)N2C(=O)OCc2ccccc2)n2c(=O)n(-c3ccccc3)c(=O)n2C1 (stereo not given)	·	-2.9	·	·	-1.8	·	·	·
COc1cc(CCC(=O)OCC(=O)Nc2c(C)cccc2C(C)C)cc(OC)c1OC	0.1	15.5*	-3.0	6.6	6.5	-0.7	8.6	3.3
Cc1ccccc1Cn1cc(CN2[C@@H](CC(C)C)COc3cccc(F)c3S2(=O)=O)nn1	·	5.4	·	·	-4.5	·	·	·
O=C1CCCC/C1=C\Nc1ccc(O)cc1	0.8	27.3*	1.0	-0.3	5.2	0.2	3.5	0.4
O=C1c2cccc3c(O)ccc(c23)C(=O)N1Cc1ccccc1	247.9	23.9*	-195.6	i	-1.3	957.0*	19.2*	18.6*
CC(C)CCn1c(=O)c2ccccc2n2c(CN3CCOCC3)nnc12	0.3	15.7*	-8.4	4.2	-2.2	-3.1	0.8	0.1
O=C(NCC(=O)N1CCN(S(=O)(=O)c2cccc(F)c2)CC1)c1ccc(Br)o1	-0.3	15.8*	-9.9	-9.0	-2.1	6.3	13.7	4.0
COc1ccc2c(CC#N)c[nH]c2c1	78.4*	15.7*	-74.7	8.3	2.0	4.6	1.9	2.3
C=C(C)C(=O)N1CC2(CC(c3cccc(NC(=O)CC(c4ccccc4)c4ccccc4)c3)=NO2)C[C@H]1C(N)=O (stereo not given in full)	4.3	15.2*	-10.0	-8.0	3.8	-4.3	2.4	2.5
CCC(NC(=O)c1ccc2c(c1)c(C)c(C)n2Cc1ccc(-c2ccccc2C#N)cc1)c1ccccc1 (stereo not given)	·	-6.7	·	·	-3.7	·	·	·
CCc1ccccc1Nc1ccc(C(=O)O)cc1N	2.6	7.8	-6.6	-10.7	-2.9	-0.2	·	·
Cc1cc(N)ccc1-n1c(C)ccc1C	-0.6	154.0*	7.8	-2.6	4.4	1.4	1.8	11.1
CS(=O)(=O)c1cccc(-c2csc(N3CCC(C(N)=O)CC3)n2)c1	-0.4	16.3*	-4.8	6.6	-3.1	4.8	6.2	-2.1
N#Cc1ccccc1CN1C(=O)S/C(=C/c2cccn2-c2ccc(C(=O)O)cc2)C1=O	-0.2	3.0	-2.8	3.3	2.6	3.5	·	·
Cc1sc(NC(=S)NC(=O)c2ccccc2)c(C#N)c1C	-0.8	3.3	-23.9	-14.1	-3.2	2.6	·	·
CC1(C)CCN2CCC(C)(C)c3c(O)ccc1c32	117.8*	30.4*	-82.3	-167.3	8.0	85.3*	2.3	4.1
Cc1ccc(NC(=O)Cc2nc(CCl)cs2)cc1	-2.5	15.4*	14.5	-13.5	4.4	2.3	3.4	1.3
O=C(CSc1ccc(-c2nc3ccccc3[nH]2)cn1)Nc1ccc(S(=O)(=O)NC2CC2)cc1	6.5	182.5*	28.6	-2.1	-4.1	-5.2	8.8	-12.3
Cc1c(CCO)sc[n+]1CC(=O)OCCC12CC3CC(CC(C3)C1)C2	-0.4	-4.5	5.3	-0.7	4.8	0.6	·	·
O=C(Cc1cccs1)Nc1cccc(-c2nc3cc4ccccc4cc3[nH]2)c1	0.7	143.7*	-25.1	-11.7	-13.9	0.8	4.2	34.0*
NS(=O)(=O)c1ccc(Nc2ccc3cc(S(=O)(=O)N4CCCCC4)ccc3n2)cc1	1.4	36.1*	-21.0	-5.9	-6.7	-1.3	5.3	-21.0
O=C(COC(=O)c1ccccc1Cc1ccccc1)Nc1ccc(SC(F)F)cc1	10.7	15.6*	-36.0	2.2	-4.5	1.8	-1.2	-20.5
SMILES	CRFR2-BP ag	DDE Tn6 FP inh	CRFR2-BP antag	RTF Ca sens inh	Tn7 DDE FP	RTF Ca sens act	Tn6 DDE ctr	Tn6 DDE conf
CCCCc1nc(Cl)c(C#N)c2c1CCCC2	-0.3	1.9	-6.3	3.7	1.0	-6.7	·	·
CC1CN(C(=O)c2ccc(COc3ccccc3Br)o2)CC(C)O1 (stereo not given)	0.8	21.3*	6.5	-22.6	7.6	-1.2	-1.1	-0.6
CC(=O)Nc1ccc(OCC(O)CN2C(C)CCCC2C)cc1 (stereo not given)	-0.5	3.8	17.9	13.6	4.2	-0.3	·	·
Cc1ccc(F)cc1C(=O)N1CCCC(c2cc(C(=O)Nc3ccccc3Cl)no2)C1 (stereo not given)	·	-4.0	·	·	5.0	·	·	·
O=C(O)c1ccc(S(=O)(=O)c2ccc3c(c2)C(=O)N(c2ccc(O)cc2)C3=O)cc1	-1.3	47.7*	-1.8	3.4	-0.4	-1.1	2.1	1.4
CC(=O)Nc1ccc([N+](=O)[O-])cn1	1.7	-6.7	-6.2	-2.8	-0.6	11.9	·	·
NC(N)=NS(=O)(=O)c1ccc(NC(=S)NC(=O)/C=C/c2cccs2)cc1	-1.7	51.5*	-40.9	-4.8	7.4	-9.2	-7.6	-8.2
CCc1nc2ccc(C(=O)N3CCN(C(=O)c4ccco4)CC3)cn2c1N(CC)Cc1cccc(Br)c1	·	7.6	·	·	-0.1	·	·	·
COc1ccccc1-c1cnc(C(O)c2ccc(Cl)c(Cl)c2)[nH]1 (stereo not given)	·	10.7	·	·	-1.3	·	·	·
Cc1ccccc1C(=O)N1CCC(C(=O)Nc2ccc(C(C)C)cc2)CC1	-0.9	-1.7	-22.2	-3.3	1.0	5.7	·	·
Cc1cccc(-c2cccc3c4c([nH]c23)[C@@H]2C[C@H](N(C)C(=O)OCc3ccccc3)[C@H]([C@H](C)O)CN2CC4)c1	·	-0.8	·	·	0.4	·	·	·
COC(=O)[C@]12C=CCN1[C@H](c1ccccc1)c1c(c3ccccc3n1S(=O)(=O)c1ccc(C)cc1)C2	·	18.8*	·	·	-8.5	·	1.8	3.7
COc1ccc(CNC(=O)CCc2nnc3ccc(NCCCN4CCCC4=O)nn23)cc1	0.2	-10.3	-0.1	-3.2	9.2	4.5	·	·
